Screening results deposited in PubChem BioAssay by several laboratories.
Exocytosis inh = lytic granule exocytosis inhibition | TALL-104 LAMP-1 surface exposure, flow cytometry; cells stimulated with thapsigargin and PMA | inhibition, % at 10 µM | actives 0.66% (n = 360,000) | AID 651702;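 active = inhibition above about 55%, limit read from the data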
rCAG binder = molecules binding r(CAG) RNA repeats; r(CAG) RNA repeat, TO-PRO-1 dye displacement fluorescence; inhibition, % at 3 µM; actives 1.3% (n = 370,000); AID 651821;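 active = inhibition above the plate cutoff, the mean of all test compounds on that plate plus 3 SD, cut at about 35% in these data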;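 also: higher means more dye released from RNA so lower well fluorescence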
T cell HTS = T cell immune modulation candidate; 2C CD8+ T cell-vesicle binding, flow cytometry; hits give low values; response (vesicle binding), % at 7 µM; actives 0.068% (n = 330,000); AID 2052;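 active = response, share of CD8 T cells binding vesicles, and their 90th percentile fluorescence all below set limits, cut at about 80% in these data, passing the limit was not always enough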;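 also: values below 100% mean blocked vesicle binding to the CD8+ T cells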
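Incubation: binding step 1.5 h, 37 °C, antibody labelling 20 min, ice; system: murine 2C transgenic CD8+ T lymphocytes; technique: cytometric PE anti-B7-1 and Alexa647 anti-CD8 signals after 1% paraformaldehyde fixation; also added: QL9-charged Drosophila Ld/ICAM-1/B7-1 vesicles; control set: naked versus QL9-loaded vesicles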
V-ATPase pH = yeast V-ATPase proton transport regulation by pHLuorin | response, % at 10 µM | S. cerevisiae, pHLuorin cytosolic pH fluorescence | actives 0.37% (n = 350,000); in the data active = response mostly above about 7.3%, no sharp cut-off; inactive = mostly below about 5.4%; also: actives read high
MPTP block = blocks calcium-induced mitochondrial swelling; isolated mouse mitochondria, Ca2+ swelling absorbance, 30 min; inhibition, % at 10 µM; actives 1.4% (n = 360,000); AID 602449;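 active = inhibition of 50% or more, scaled per plate between neutral and stimulator controls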
B2AR ag = human beta-2 adrenergic receptor agonism by FAP | P07550 | Am2.2-beta2AR cells, FAP receptor internalization, flow cytometry | response, % (no concentration beside the values) | actives 0.43% (n = 340,000);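 active = response above a set limit, near 3 SD of response in nonfluorescent compounds, cut at about 42% in these data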
Target sequence (P07550 whole entry, looked up): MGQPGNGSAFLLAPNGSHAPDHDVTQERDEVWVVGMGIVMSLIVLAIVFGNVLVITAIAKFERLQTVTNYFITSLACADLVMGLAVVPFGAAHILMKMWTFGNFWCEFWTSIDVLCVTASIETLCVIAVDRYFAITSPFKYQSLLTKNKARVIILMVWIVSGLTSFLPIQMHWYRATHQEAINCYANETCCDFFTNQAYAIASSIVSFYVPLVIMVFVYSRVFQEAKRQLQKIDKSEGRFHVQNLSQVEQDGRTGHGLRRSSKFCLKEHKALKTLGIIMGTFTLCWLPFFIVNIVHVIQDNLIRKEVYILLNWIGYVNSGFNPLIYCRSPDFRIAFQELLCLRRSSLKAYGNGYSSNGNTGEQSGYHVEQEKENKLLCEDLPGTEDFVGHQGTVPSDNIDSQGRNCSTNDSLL
Rh123 counter = membrane potential counter-screen of mitochondrial pore inhibitors; inhibition, % at 10 µM; isolated mitochondria, Rhodamine 123 fluorescence; actives 78% (n = 5,000); shares compounds with MPTP block; AID 624504; in the data active = inhibition above about 22%
MPTP abs DR = dose response confirmation of mitochondrial permeability transition pore inhibitors | shares compounds with MPTP block | isolated mitochondria swelling, absorbance | IC50, µM | actives 58% (n = 780); in the data active = IC50 below about 20 µM
MPTP counter DR = counter-screen for mitochondrial permeability transition pore inhibitors, dose response; shares compounds with MPTP block; isolated mitochondria counterscreen, fluorescence read-out; IC50, µM; actives 49% (n = 780); in the data active = IC50 below about 80 µM
A number is an active result; n = inactive; x = no result given; + = active, no number. Only some compounds are listed: those with a hit (about 3.8% of all), similar ones and a draw of the others.

SMILES	Exocytosis inh	rCAG binder	T cell HTS	V-ATPase pH	MPTP block	B2AR ag	Rh123 counter	others
COC(=O)[C@]12C[C@H](CC(=O)NCc3cccs3)C(=O)N(CCC3=CCCCC3)C1=C[C@H](C(C)C)O[C@@H]2C1CC1	x	n	x	x	x	x	x
O=C(COc1ccc(Br)cc1)Nc1ccc(Cc2ccncc2)cc1	n	n	n	n	n	n	x
O=C(COC(=O)CNS(=O)(=O)/C=C/c1ccccc1)Nc1cc(S(=O)(=O)N2CCCCC2)ccc1Cl	n	n	n	n	70	n	n	MPTP abs DR=n;MPTP counter DR=11
CC(CNC(=O)c1cc(COc2ccc3ncccc3c2)on1)c1ccccc1 (stereo not drawn)	n	n	n	n	99	n	102
O=C(NC(=S)Nc1nc(-c2cccc([N+](=O)[O-])c2)cs1)c1cc(Cl)ccc1Cl	n	n	n	n	56.7	n	n	MPTP abs DR=19.5;MPTP counter DR=<2.5
COc1ccc(NC(=O)CC2C(=O)N(Cc3ccccc3)C(=S)N2CCN2CCOCC2)cc1 (stereo not drawn)	n	n	n	n	n	n	x
Cc1ccc(NC(=O)OCCCN2C(=O)CCC23CCC(C)CC3)cc1 (stereo not drawn)	x	n	x	x	x	x	x
COc1ccc(NC(=O)COC(=O)CNS(=O)(=O)c2ccccc2)cc1OC	n	n	n	n	120.5	n	n
Cc1ccc(NC(=O)COc2ccc(N(C)C(=O)C(C)(C)C)cc2)cc1S(=O)(=O)N1CCCCC1	n	n	n	n	93	n	100
COc1cc(C(=O)Oc2cc(N)n(S(=O)(=O)c3ccccc3)n2)cc(OC)c1OC	n	n	n	n	n	n	x
CS(=O)(=O)N1CCN(c2ccnc3cc(Cl)ccc23)CC1	n	n	n	n	n	n	x
O=C(Nc1cccc(C(F)(F)F)c1)OCCN1CCN(Cc2ccccc2)CCC1=O	n	n	n	n	98	n	90
CCOC(=O)[C@@]12CCC3=C1N(CCC3)C(=O)[C@H](CC(=O)NCC1CCCCC1)C2	x	n	x	x	x	x	x
O=C(Nc1csc([N+](=O)[O-])c1)Nc1ccccc1Cl	n	n	n	n	89	n	80
COc1ccc(CCNc2c(C)c(C)nc3ncnn23)cc1	n	n	n	n	74	n	83
Cc1ccc(-c2nnc(N3CCN(C(=O)CN4CCOCC4)CC3)c3ccccc23)cc1	n	n	n	n	n	n	x
CCN(CC)c1ccc(-c2sc(Nc3ccccc3)n[n+]2-c2ccc(F)cc2)cc1	n	n	n	n	61	n	102
O=S(=O)(Nc1cccnc1)c1ccc(C2CCCCC2)cc1	n	n	n	n	104	n	106
CCN(CC)S(=O)(=O)c1cccc(C(=O)N[C@H](C(=O)Nc2nc3ccc(F)cc3s2)C(C)C)c1	n	n	n	n	55.0	n	72.2
O=C1CCCN2N=C(SCC(=O)Nc3cccc(F)c3)SC2=N1	n	n	n	n	50	n	n	MPTP abs DR=n;MPTP counter DR=38
Cc1ccc(-n2c(SCc3cccc(F)c3)nc3ccccc3c2=O)cc1	x	n	x	x	x	x	x
O=C(c1cccc(Oc2ccccc2)c1)N1CCC(Oc2cccnc2)CC1	x	n	x	x	x	x	x
Cc1cc(/C=N/n2cnnc2)c(C)n1-c1ccc(OCc2ccc(Cl)cc2Cl)cc1	n	x	n	n	108	n	101
c1ccc(CN2CCN(CCOCCOc3cccc4ccccc34)CC2)cc1	n	n	n	n	82	n	n	MPTP abs DR=n;MPTP counter DR=74
CC1OC2(OC1C)C(=O)Nc1ccccc12 (stereo not drawn)	n	n	n	n	+	n	n	MPTP abs DR=n;MPTP counter DR=n
CC(C)=C(C#N)c1nc2ccccc2s1	n	n	n	n	n	n	x
S=C(NCCc1ccccc1)Nc1ccc(Br)cc1	n	n	n	n	98	n	92
Cc1ccnc(Nc2nc(-c3c(C)nc4sccn34)cs2)c1	n	n	n	n	63	n	21
O=C(Nc1cccc(F)c1)Nc1cccc(Cl)c1	n	n	n	n	87.8	n	80.4
CN(C)S(=O)(=O)Oc1ccc(C(=O)Nc2cccc(C(F)(F)F)c2)cc1	n	n	n	n	74	n	82
